Sampled rows, rich in hits. Any-hit rate of the full collection: about 3.5%.
RGS4 block: inhibitors of human RGS4; B-score at 10 µM; 310,000 compounds, 0.45% hits; HEK293 M3R/RGS4 inducible, Fluo-4 calcium flux; stronger effect = higher value; triggered by carbachol at its EC20;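 active means B-score, a plate-corrected calcium signal, over three deviations above library mean, with baseline fluorescence within five deviations of library mean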;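 further: RGS4 expression induced by doxycycline in cells with stable M3 receptor; B-score is computed from the integrated fluorescence ratio over baseline after carbachol; higher B-score means a larger calcium signal and so more RGS4 inhibition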
Target sequence (P49798 whole entry, looked up): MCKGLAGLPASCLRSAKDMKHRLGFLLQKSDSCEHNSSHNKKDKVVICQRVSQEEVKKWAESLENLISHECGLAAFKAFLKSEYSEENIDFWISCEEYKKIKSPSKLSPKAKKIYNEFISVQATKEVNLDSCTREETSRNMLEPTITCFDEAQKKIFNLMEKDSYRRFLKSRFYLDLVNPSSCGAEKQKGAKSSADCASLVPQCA
MrgX1 ag: activates human MrgX1 receptor signaling; AID 588627; B-score at 10 µM; MrgX1-HEK293 cells, Fluo-4 calcium fluorescence, agonist mode; stronger effect = higher value; 310,000 compounds, 0.44% hits; Q96LB2;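 active means calcium response B-score plate-corrected fluorescence ratio at least 3 library SD, with starting fluorescence B-score inside 5 SD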
Target sequence (Q96LB2 whole entry, looked up): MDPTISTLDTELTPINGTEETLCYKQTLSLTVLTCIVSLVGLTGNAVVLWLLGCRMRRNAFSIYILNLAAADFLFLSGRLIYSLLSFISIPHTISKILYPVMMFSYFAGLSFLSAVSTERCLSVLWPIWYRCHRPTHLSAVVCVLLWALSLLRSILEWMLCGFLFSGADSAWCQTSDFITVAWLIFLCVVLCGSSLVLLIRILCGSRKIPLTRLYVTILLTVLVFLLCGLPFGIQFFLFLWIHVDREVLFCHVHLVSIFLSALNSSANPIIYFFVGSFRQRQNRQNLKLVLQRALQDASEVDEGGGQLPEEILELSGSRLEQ
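Test system: HEK293 cells stably expressing human MrgX1 receptor; amount: 15,000 cells per well; doses: compound delivered in addition one of three; times: overnight plating before 1 h dye loading; detection: Fluo-4 NW calcium-flux fluorescence, kinetic read; read-out basis: B-scored fluorescence response ratio; controls: positive and negative controls per plate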
MrgX1 antagonist: human MrgX1 receptor antagonism, primary screen. Q96LB2. MRGX1-HEK293 calcium flux, Fluo-4, BAM8-22 antagonism; stronger effect = lower value. B-score at 10 µM. 310,000 compounds, 1.3% hits. AID 588676;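 active means calcium-response B-score plate-corrected more than 3 library SD below zero, starting fluorescence within 5 deviations, no agonist response on first addition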;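 further: peak minus trough fluorescence over baseline after final BAM8-22 challenge near maximal dose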
MrgX1 allo act: allosterically activates human MrgX1 receptor signaling | Q96LB2 | MrgX1-HEK293, Fluo-4 calcium flux, FDSS; stronger effect = higher value | B-score at 10 µM | 310,000 compounds, 0.63% hits | AID 588675;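 active means plate-corrected calcium response at least 3 library SD above typical, normal starting fluorescence, not activating the receptor alone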;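 further: compound read alongside a low EC10 to EC30 dose of BAM8-22 agonist; peak minus trough fluorescence over baseline measured at the second addition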
RGS4 act: RGS4 potentiation or activation; HEK293 M3R/inducible RGS4, carbachol calcium flux Fluo4; stronger effect = lower value; B-score at 10 µM; 310,000 compounds, 0.92% hits; AID 463111;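 active means B-score of the integrated calcium signal more than 4 SD below the library mean, with starting fluorescence not abnormally high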;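 further: negative B-score means reduced calcium response which marks RGS4 activation or potentiation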
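System: HEK293 FlpIn-TREx cells, stable M3R, doxycycline-inducible RGS4. Timing: overnight RGS4 induction, 30 min dye load 37 °C, 20 min compound RT. Also added: carbachol, ECmax concentration. Measured by: Fluo4 fluorescence kinetic imaging of calcium. Evaluation: integrated calcium ratio converted to B score.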
* hit, by the source's call; i = inactive; · = not tested or not shown; ! = a repeat was not active.

SMILES	RGS4 block	MrgX1 ag	MrgX1 antagonist	MrgX1 allo act	RGS4 act
Cc1ccc(NC(=O)CSc2ncc3ccccn23)cc1C	i	i	i	i	-7.54*
CC1CCN(C(=O)c2cc3ccccc3cc2O)CC1	i	i	i	i	i
Cc1c(Br)c([N+](=O)[O-])nn1C(C)C(=O)N1CCc2ccccc2C1 (stereo unspecified)	i	i	i	i	-9.3*
CCN(CC)CCNC(=O)C1c2ccccc2Oc2ccccc21	i	i	i	i	-7.23*
CCOc1ccc(N(CC)C(=O)Cc2c(C(=O)O)n(C)c3ccccc23)cc1	i	i	i	i	i
O=c1c(Cl)c(N2CCOCC2)cnn1-c1nc2ccccc2[nH]1	i	i	-7.07*	i	i
O=S(=O)(c1ccc(F)cc1)n1ccc(-c2cccc(OCc3ccc(Cl)cc3Cl)c2)n1	i	i	-8.15*	i	i
CCN(CCn1cccn1)C(=O)CC1C(=O)NCCN1Cc1ccc(F)cc1 (stereo unspecified)	i	29.1*	i	i	i
COc1ccc(C(CCNCc2ccc(OC(C)C)cc2)C(C)C)cc1 (stereo unspecified)	i	i	-5.42*	i	i
CC(=O)NC(Cc1cccc(C)c1)C(=O)NC1CCN(c2ncccc2[N+](=O)[O-])CC1 (stereo unspecified)	i	i	-4.68*	i	i
Cc1onc(-c2ccc(Cl)cc2Cl)c1-c1csc(COc2ccccc2)n1	i	i	i	i	-7.31*
C=CCOc1ccccc1/C=c1\sc2nc(=O)c(C)nn2c1=O	i	28.3*	i	i	i
CC(C)c1ccccc1NC(=O)CNCCOc1ccccc1F	i	i	i	i	-7.15*
COc1ccc(NC(=O)COc2ccccc2C(=O)NCC(c2ccccc2)N(C)C)cc1Cl (stereo unspecified)	i	i	i	i	-9.39*
Cc1cc(C)c(C)c(S(=O)(=O)N2CCC(C(=O)OCC(=O)N3c4ccccc4NC(=O)C3(C)C)CC2)c1C	i	i	i	i	-7.03*
Cc1ccc(C(=O)OCCc2sc[n+](Cc3ccccc3)c2C)cc1	i	i	i	i	-9.09*
O=C(OCc1nnc(-c2ccccc2)o1)c1cc(S(=O)(=O)N2CCOCC2)ccc1F	i	i	i	i	i
O=C(c1c(F)c(F)c(F)c(F)c1F)N1CCN(c2cccc(C(F)(F)F)c2)CC1	i	i	i	i	-7.18*
COC(=O)Cn1c(=NC(=O)c2nc3ccccc3s2)sc2cc(S(C)(=O)=O)ccc21	i	i	-5.24*	i	i
O=C1C2CCCN2C(c2cccc(Br)c2)N1c1ccc(F)cc1 (stereo unspecified)	i	i	i	i	i
N=c1c2c(-c3ccccc3)c(-c3ccccc3)n(Cc3ccccc3)c2ncn1CCCn1ccnc1	i	i	i	i	i
NC(=O)c1cc(S(=O)(=O)N2CCN(c3ccc([N+](=O)[O-])cc3)CC2)cs1	i	i	i	i	i
O=[N+]([O-])c1ccc2nc(NS(=O)(=O)c3ccc(Cl)cc3)sc2c1	i	i	i	10.6*	i
C#CCOCCOCCOCCNc1nc(N2CCOCC2)nc(N2CCN(C(=O)CCCCCCCCCCNC(=O)[C@@H]([C@H](C)CC)n3cc(CCCCCN)nn3)CC2)n1	·	i	i	i	·
COc1cc(/C=C2/SC(=S)N(c3c(C)n(C)n(-c4ccccc4)c3=O)C2=O)ccc1O	i	35.7*	i	i	i
SMILES	RGS4 block	MrgX1 ag	MrgX1 antagonist	MrgX1 allo act	RGS4 act
C=CCn1c(SCC(=O)c2ccc(Br)cc2)nnc1C(CC(C)C)NC(=O)c1cccs1 (stereo unspecified)	i	i	-6.08*	i	i
CC(C)(C)NC(=O)[C@@H]1C[C@@H]2CCCC[C@@H]2CN1C[C@@H](O)[C@H](Cc1ccccc1)NC(=O)[C@H](CC(N)=O)NC(=O)c1ccc2ccccc2n1	i	i	-5.98*!	i	i
COc1ccc(OC)c(CNn2c(-c3ccccc3F)nc3ccccc3c2=O)c1	i	i	-4.78*	i	i
COc1ccc(/C(C)=N/Nc2ccc(C(=O)O)cc2)c(OC)c1	i	i	i	i	i
CC(=O)Nc1ccc(CC(=O)NCCC(c2ccccc2)c2ccccc2)cc1	i	i	i	i	i
COc1ccc(OCC(=O)Nc2ccc(C(=O)Nc3ccccc3C(=O)O)cc2)cc1	i	i	i	i	i
CCOP(=O)(c1ccccc1)c1nc(-c2ccc(F)cc2)oc1N1CCCCC1 (stereo unspecified)	i	37.8*	i	i	i
COc1c(CC=C(C)C)cc(C2CC(=O)c3c(O)cc(O)cc3O2)c(CC=C(C)C)c1O (stereo unspecified)	i	i	i	i	-7.63*
O=C(CCS(=O)(=O)Cc1ccc(Cl)cc1)NCCCN1CCN(c2ccccc2F)CC1	i	i	i	i	-10.4*
COC(=O)/C(=N/Nc1ccccc1C)N1CCCc2ccccc21	i	i	i	i	i
FCCCOc1ccc(/C=N/OCc2ccc(Cl)cc2Cl)cc1	i	i	-5.5*	i	i
C#CCOCCOCCOCCNc1nc(N2CCN(C(=O)CCCCCCCCCCNC(=O)[C@H]([C@@H](C)CC)n3cc(CCCCN=C(N)N)nn3)CC2)nc(N2CCN(C(=O)CCCCCCCCCCNC(=O)[C@H]([C@@H](C)CC)n3cc(CCCCN=C(N)N)nn3)CC2)n1	·	38.5*	i	i	·
CN(C)c1ccc(/C=C2/NC(=O)NC2=O)cc1	i	i	i	i	i
CO/N=C/NC(=O)C1=NOC(CNc2ncc(C(F)(F)F)cc2Cl)C1 (stereo unspecified)	i	i	i	i	i
CCC1S/C(=N/N=C/c2ccco2)N(Cc2ccc(F)cc2)C1=O (stereo unspecified)	i	i	i	i	i
NS(=O)(=O)c1ccc(CCNCc2ccccc2OCc2ccc(F)cc2)cc1	i	i	-4.75*	i	i
CCOc1ccccc1NC(=O)N1CCC(NC(=O)C2CCCCC2)CC1	i	·	·	·	i
O=C(COc1ccc(Cl)cc1Cl)N/N=C/c1cccnc1	i	i	i	i	i
Cc1csc(C(C)N(C)C(=O)c2ccc(OC3CCN(Cc4ccccn4)CC3)cc2)n1 (stereo unspecified)	i	i	i	i	i
CCCC(=O)C1=C(O)C(C(=O)OC)C(C)(C)CC1=Nc1cccc2ccccc12 (stereo unspecified)	i	i	i	8.07*	i
O=C(Nc1ccc(F)cc1Cl)c1ccc2c(=O)n3c(nc2c1)CCC3	i	i	i	i	i
COC(=O)CN1C(=O)N/C(=C/c2ccc(OC)cc2)C1=O	i	42.7*	i	i	i
O=P(c1ccccc1)(c1ccccc1)c1nc(-c2ccc(Cl)cc2)oc1N1CCOCC1	i	i	i	i	i
O=C(/C=C/c1ccc(Cl)c(C(F)(F)F)c1)N1CCN(c2ccccn2)CC1	i	i	i	i	i
